Bioassay records as filed in PubChem.
A selection: hits, their analogues and other compounds. The true share with any hit is near 3.5%.
RGS4 block: inhibitors of human RGS4; P49798; HEK293 M3R/RGS4 inducible, Fluo-4 calcium flux; active compounds read high; triggered by carbachol at its EC20; B-score at 10 µM; 310,000 tested, 0.45% active;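 active means B-score, a plate-corrected calcium signal, over three deviations above library mean, with baseline fluorescence within five deviations of library mean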;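 further: RGS4 expression induced by doxycycline in cells with stable M3 receptor; B-score is computed from the integrated fluorescence ratio over baseline after carbachol; higher B-score means a larger calcium signal and so more RGS4 inhibition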
Target sequence (P49798 whole entry, looked up): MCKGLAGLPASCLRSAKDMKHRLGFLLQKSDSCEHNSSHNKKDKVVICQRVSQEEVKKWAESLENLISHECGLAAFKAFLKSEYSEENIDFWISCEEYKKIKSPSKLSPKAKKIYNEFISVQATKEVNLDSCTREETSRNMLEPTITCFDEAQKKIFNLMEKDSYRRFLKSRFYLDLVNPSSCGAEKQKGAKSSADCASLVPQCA
MrgX1 antag: human MrgX1 receptor antagonism, primary screen | 310,000 tested, 1.3% active | B-score at 10 µM | MRGX1-HEK293 calcium flux, Fluo-4, BAM8-22 antagonism; active compounds read low | AID 588676;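 active means calcium-response B-score plate-corrected more than 3 library SD below zero, starting fluorescence within 5 deviations, no agonist response on first addition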;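 further: peak minus trough fluorescence over baseline after final BAM8-22 challenge near maximal dose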
Target sequence (Q96LB2 whole entry, looked up): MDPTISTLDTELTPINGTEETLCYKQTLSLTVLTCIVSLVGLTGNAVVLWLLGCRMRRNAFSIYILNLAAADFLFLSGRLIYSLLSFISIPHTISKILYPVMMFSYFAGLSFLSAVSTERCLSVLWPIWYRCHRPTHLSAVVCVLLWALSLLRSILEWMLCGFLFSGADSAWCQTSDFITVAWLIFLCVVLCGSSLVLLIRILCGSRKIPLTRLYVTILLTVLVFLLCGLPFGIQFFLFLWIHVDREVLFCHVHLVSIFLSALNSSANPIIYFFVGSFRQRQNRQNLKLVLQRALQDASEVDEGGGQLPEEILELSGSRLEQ
RGS4 act: potentiators or activators of RGS4; 310,000 tested, 0.92% active; HEK293 M3R/inducible RGS4, carbachol calcium flux Fluo4; active compounds read low; B-score at 10 µM; AID 463111;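 active means B-score of the integrated calcium signal more than 4 SD below the library mean, with starting fluorescence not abnormally high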;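 further: negative B-score means reduced calcium response which marks RGS4 activation or potentiation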
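Reagent: ECmax carbachol challenge; Test system: M3R-expressing HEK293 line, RGS4 induced by doxycycline; Schedule: overnight RGS4 induction, 30 min dye load 37 °C, 20 min compound RT; Detection: calcium dye Fluo4 fluorescence; Read-out: Agonist-evoked peak-minus-minimum fluorescence over baseline, integrated ratio, B score.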
MrgX1 agonist: activates human MrgX1 receptor signaling; Q96LB2; MrgX1-HEK293 cells, Fluo-4 calcium fluorescence, agonist mode; active compounds read high; B-score at 10 µM; 310,000 tested, 0.44% active; AID 588627;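 active means calcium response B-score plate-corrected fluorescence ratio at least 3 library SD, with starting fluorescence B-score inside 5 SD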
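Material: MrgX1-expressing HEK293 cells / Dosing: compound as first of three additions / Incubation: overnight seeding, then 1 h dark dye loading / Signal: Fluo-4 NW calcium fluorescence / Evaluation: B-scored fluorescence response ratio / Benchmarks: positive and negative control wells on each plate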
MrgX1 PAM: allosterically activates human MrgX1 receptor signaling. 310,000 tested, 0.63% active. MrgX1-HEK293, Fluo-4 calcium flux, FDSS; active compounds read high. B-score at 10 µM. Q96LB2;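 active means plate-corrected calcium response at least 3 library SD above typical, normal starting fluorescence, not activating the receptor alone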;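 further: compound read alongside a low EC10 to EC30 dose of BAM8-22 agonist; peak minus trough fluorescence over baseline measured at the second addition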
An asterisk follows results filed as active; i = inactive; . = no result given.

SMILES	RGS4 block	MrgX1 antag	RGS4 act	MrgX1 agonist	MrgX1 PAM
CCC(C)(C)NC(=O)C(c1ccc(F)cc1)N(Cc1cccs1)C(=O)c1cnccn1 (stereo not given)	i	-5.3*	i	i	i
CCCCOc1ccc(C(=O)NNC(=S)NC(=O)CC)cc1	i	i	i	i	i
COc1ccc(Cl)c(NC(=O)C/C(C)=N/NC(=O)CCc2ccccc2)c1	i	i	i	i	i
COc1ccc(CN(CC(=O)NCc2ccccc2)C(=O)CCC(=O)Nc2nccs2)cc1	i	i	i	i	12*
CC1=NOC(=O)/C1=C/c1ccc(-c2ccc(Cl)cc2)o1	.	i	.	46*	i
O=S(=O)(Cc1ccccc1)C1CCCCC1O (stereo not given)	i	i	i	i	i
O=Cc1ccnc(-c2ccc(OC(=O)c3ccco3)cc2)n1	i	i	i	76*	i
CCCCCCc1cc2cc(C(=O)OCC)c(=O)oc2cc1O	i	-7.3*	i	i	i
COn1c2c(c3c4nonc4ccc31)CCCC2	i	i	i	i	i
COc1cc(OC)cc(-c2nnc(Sc3ccc(C=O)cc3[N+](=O)[O-])o2)c1	7.2*	-4.5*	i	i	i
CC(C)(C)NC(=O)N1CCCN(c2ccc(C(F)(F)F)cn2)CC1	i	i	i	i	i
Cc1cc(C)c2c(=O)n(CC(=O)NCCCN3CCN(c4ccccc4F)CC3)sc2n1	i	i	-9.6*	i	i
CC(=O)c1ccccc1NC(=O)Cn1c(=O)cnc2ccccc21	i	i	i	i	i
Cc1ccc2c(c1)C1(C)C(C(C)(C)N2C=O)C1(Cl)Cl (stereo not given)	i	i	i	i	13*
O=C(Nc1cccc(F)c1)Nc1ccnn1C1CCN(C(=O)CCN2CCCO2)CC1	i	i	i	i	i
O=C(/C(=C/c1cccnc1)n1ccnc1)c1ccc(Cl)cc1Cl	i	i	i	33*	i
COC(=O)N/N=C/c1c(C)c(C(=O)c2ccc(F)cc2)n2ccccc12	i	i	i	i	i
CC1CC1C(=O)OCC(=O)NNC(=O)COc1ccc(Br)cc1 (stereo not given)	i	-6.5*	i	i	i
COc1ccc(C(=O)NCCS(=O)(=O)NC2CCCC2)cc1	i	i	i	i	i
O=C1/C(=C/c2cccs2)CCC/C1=C\c1cccs1	i	i	i	i	i
NC(=O)CCN(C1CCCCC1)S(=O)(=O)c1cccc2nsnc12	i	i	i	i	i
Cc1ccc(Nc2c3c(nc4ncnn24)CC(C)CC3)cc1 (stereo not given)	i	i	i	i	i
CC(=O)NCCn1c(SCC(=O)NCCC2=CCCCC2)nc2ccccc2c1=O	i	i	i	i	i
O=C(Nc1nc(-c2ccc(F)c(F)c2)cs1)c1cc([N+](=O)[O-])ccc1N1CCOCC1	i	i	i	i	i
COc1ccccc1N1CCN(S(=O)(=O)c2ccc(NC(C)=O)cc2)CC1	i	i	i	i	i
SMILES	RGS4 block	MrgX1 antag	RGS4 act	MrgX1 agonist	MrgX1 PAM
Cc1cccc(NC(=O)COC(=O)c2cccc3c2C(=O)c2ccccc2C3=O)c1C	i	i	-7.2*	i	i
CC(NC(=O)c1cc(F)c(F)c(F)c1F)c1ccc(-n2ccnc2)cc1 (stereo not given)	i	i	i	i	i
O=C1c2ccccc2NC(c2ccc(Cl)cc2Cl)N1O (stereo not given)	i	i	i	i	i
COC(=O)c1cc(C(=O)c2cc(F)ccc2O)cn2c(=O)c3c(C)c(C)sc3nc12	i	-4.7*	-7*	i	i
Cc1ccc(-c2nc(C(=O)NCC3CCCO3)cc3c2[nH]c2ccccc23)cc1 (stereo not given)	i	i	-7*	i	i
Cc1ccc(C(=O)NNc2cc(=O)n(C)c(=O)n2C)cc1C	i	-5.1*	i	i	i
CCCn1c(-c2ccc(F)cc2)n[nH]c1=S	i	i	i	i	i
CCOC(=O)c1c(NC(=O)CN2CCOCC2)sc2c1CCCC2=O	i	i	i	i	i
CC1C(=O)C(C)C(c2cccc(Br)c2)NC1c1cccc(Br)c1 (stereo not given)	i	i	i	i	i
Cc1ccc(-c2c(C(=O)O)c3ccccc3[nH]c2=O)cc1	i	i	i	i	i
COc1ccc(-c2nnc(SCc3ccccn3)n2C)cc1	i	i	i	i	i
O=C(Nc1cccnc1)c1cc(-c2cccc(Br)c2)nc2ccccc12	i	i	-7.1*	i	i
CC(C)(O)C(=O)NNC(=S)NCc1ccco1	i	-5.4*	i	i	i
CCC(C)Sc1cccc(-c2nc3ccc(C)cn3c2NCc2ccccc2)c1 (stereo not given)	i	i	-7.6*	i	i
CCN(CC(=O)Nc1ccc(OC)cc1)C(=O)c1cc(S(=O)(=O)N(C)C)ccc1N1CCCC1	i	i	i	i	i
Cc1cc(C(=O)N2CCCC(CO)(Cc3ccc(F)cc3)C2)c(C)o1 (stereo not given)	i	i	i	i	i
CCc1ccc(-n2cc(-c3ccc(F)cc3)[n+]3c2SCCC3)cc1	i	i	-7.3*	i	i
CNS(=O)(=O)c1cccc(C(=O)OCC(=O)N2CCCC2)c1	i	i	i	i	i
COC(=O)c1ccc(OC(=O)c2ccco2)cc1	i	i	i	i	i
Cc1ccccc1NC(=O)C1c2ccccc2Oc2ccccc21	i	i	i	i	i
Cc1cc2cccc(C)c2nc1SCC(=O)NNC(=O)c1ccco1	i	i	i	i	12*
